# Reference: paper PMC3057960 (Cancer research, 2010)
# Peptide text beside a SMILES is read from it.
# Experiments:
# [1] = Repeated imaging in immunocompetent mice, immune response; assay type: in vivo, mouse; details: up to 6 imaging sessions over 8 months, data not shown
# [2] = In vivo stability: urine metabolite analysis by radio HPLC; details: mouse urine collected 1 hour post-injection, 3 mice
# In short: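 Urine was collected 1 hour after tail-vein injection of radiolabelled test compound (66.3-70.6 μCi in 150 μl PBS) from 3 of the healthy biodistribution mice. Samples were diluted to 1 mL with solvent A (99.9% H2O, 0.1% TFA) and analysed by radio HPLC.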
# [3] = Ex vivo biodistribution in healthy mice; details: mouse, iv, total radioactivity
# In short: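 Healthy mice (N=5) were anaesthetised and given 66.3-70.6 μCi (2.45-2.61 MBq) of radiolabelled test compound in 150 μl PBS by tail vein, then euthanised 1 hour post-injection. Organs were removed, weighed and gamma counted, giving %ID/g or %ID/cm3. Soft-tissue density was taken as 1 g/cm3. Lung density was lung weight divided by CT volume from pre-injection CT. Mean ± standard error mean.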
# [4] = Stability in mouse serum by radio HPLC; assay type: in vitro ADME; details: tracer in PBS with equal volume of mouse serum, 37°C, 4 hours
# In short: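 Radiotracer in PBS was mixed with an equal volume of mouse serum and incubated at 37°C. Samples taken at 1 and 4 hours were quenched with one volume of solvent A (99.9% H2O, 0.1% TFA) plus one volume of DMF, centrifuged, passed through a 0.2 micron spin filter and analysed by radio HPLC.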
compound,measurement,setting,value
"CC(C)C[C@@H]1NC(=O)[C@@H]2CSSC[C@@H](C(=O)NCC(N)=O)NC(=O)[C@H](Cc3ccccc3)NC(=O)CNC(=O)[C@H](CC(N)=O)NC(=O)[C@@H]3CCCN3C(=O)CNC(=O)[C@@H]3CSSC[C@H](NC(=O)[C@H]([C@@H](C)O)NC(=O)[C@H](CC(C)C)NC(=O)[C@@H]4CCCN4C(=O)[C@@H]4CCCN4C(=O)[C@H](CC(N)=O)NC(=O)[C@H](CC(=O)O)NC(=O)CNC(=O)[C@H](CCCNC(=N)N)NC(=O)[C@@H]4CCCN4C(=O)[C@H](CCCNC(=N)N)NC(=O)[C@@H]4CCCN4C(=O)[C@@H](NC(=O)CNC(=O)CN4CCN(CC(=O)O)CCN(CC(=O)O)CCN(CC(=O)O)CC4)CSSC[C@H](NC(=O)CNC(=O)[C@H](C)NC1=O)C(=O)N[C@@H](C(C)C)C(=O)N3)C(=O)N[C@@H](CO)C(=O)N[C@@H](CCC(N)=O)C(=O)N[C@@H](CC(=O)O)C(=O)N[C@@H](CO)C(=O)N[C@@H](CC(=O)O)C(=O)N2 [^64Cu-DOTA-knottin 2.5F, metal not drawn] (HELM PEPTIDE1{[O=C(O)CN1CCN(CC(=O)O)CCN(CC(=O)[*:2])CCN(CC(=O)O)CC1].G.C.P.R.P.R.G.D.N.P.P.L.T.C.S.Q.D.S.D.C.L.A.G.C.V.C.G.P.N.G.F.C.G.[am]}$PEPTIDE1,PEPTIDE1,3:R3-25:R3|PEPTIDE1,PEPTIDE1,15:R3-27:R3|PEPTIDE1,PEPTIDE1,21:R3-33:R3$$$V2.0; N-terminus and C-terminus assumed)",Acute immune response on repeated imaging,[1],without the observation of an acute immune response
same,"Stability in vivo, excretion in urine",[2],mainly excreted intact
same,tissue uptake per volume at 1 h,[3]; kidneys,11.4 ± 1.45 %ID/mL
same,tissue uptake per volume at 1 h,"[3]; stomach, intestine, spleen, liver",1.28 to 2.53 %ID/mL
same,Serum stability,[4],highly stable
